Measurements published in PubChem BioAssay.
Values without a mark were called inactive. Records with an inconclusive call do not appear. Calls of active or inactive are those of the source.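 How the source made its calls, unless noted: active means RAM network inhibition above 8.4% in each of two replicates, 3 SD over the compound average; inconclusive means above 8.4% inhibition in only one replicate; inactive means 8.4% inhibition or less in each replicate.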

What was measured:
[1] = OD615 S. cerevisiae growth inhibition, permissive medium, pilot counter-assay, permissive growth control for S. cerevisiae lifespan shortening project (AID 705;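 active means growth inhibition above 25% in both replicates, a cutoff set 3 SD above the mean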); settings: OD615, 24 h, at 10 µM, stronger effect = higher value
Summary of the method: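 Material: engineered DeaD yeast; compound dosing: one dose 10 µM, DMSO 0.25% final; measure: yeast growth inhibition indicated by reduced 24 h OD615; detection: OD615 turbidity read; incubation: cells pre-grown 4 h, then 24 h compound exposure, 30 °C humidified; medium: permissive synthetic complete medium with raffinose and galactose carbon sources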

[2] = Restrictive medium S. cerevisiae growth inhibition, OD615, pilot screen of yeast lifespan reduction project, restrictive growth control (AID 706;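 active means growth inhibition above a set limit, 3 SD over mean compound inhibition, in both replicates, cut at about 43% in these data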;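 further: modified DeaD lifespan yeast strain shifted to restrictive glucose medium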); settings: OD615, 48 h, at 10 µM, stronger effect = higher value
Summary of the method: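 material = engineered S. cerevisiae DeaD strain | medium = glucose-based CSMM-D restrictive medium | times = 4 h pre-incubation, 48 h exposure at 30 °C | technique = OD615 absorbance reading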

[3] = viability gain of MRP-1-high H69AR cells under doxorubicin, pilot screen, MRP-1 activator project, CellTiter-Glo, duplicate (AID 807;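 active means viability increase at or above a cutoff of the median across tested compounds plus 3 SD, cut at about 8.5% in these data, passing the limit was not always enough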;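 further: compound pretreatment 18-22 h then 72 h combined with doxorubicin; 0% = doxorubicin alone and 100% = vehicle without doxorubicin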); settings: H69AR viability with doxorubicin, CellTiter-Glo luminescence; at 10 µM; stronger effect = higher value
[4] = growth suppression of PTEN-deleted HCT116, pilot screen, cell-based, HCT116 clonal line, CellTiter-Glo (AID 824;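 active means viability at or below 27.92% in each of two runs, the all-compound median minus 4 SD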;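 further: 0% = 20 µM Hyamine control and 100% = vehicle cell control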); settings: 60 h, at 10 µM, stronger effect = lower value
[5] = inhibitors of the yeast RAM network, pilot screen, dse1pr::URA3 reporter, 5-FOA selection (AID 869;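 active means inhibition over a set limit, the all-compound mean plus 3 SD, in both replicate runs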;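 further: 0% = DMSO wells with no growth and 100% = 10 µM 1-NA-PP1 with full growth; RAM network block rescues cells from 5-FOA so hits raise OD615 growth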); settings: S. cerevisiae dse1pr::URA3 5-FOA growth, OD615, 2 d; at 10 µM; stronger effect = higher value; strain carries analog-sensitive mutant Cbk1 kinase
[6] = RAM signaling pathway blockade in yeast – S. cerevisiae, Pdr1DBD-CYC8 efflux-inhibited sensitized strain, primary screen (AID 1298);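 further: 0% = DMSO untreated cells without growth and 100% = 10 µM 1-NA-PP1 full growth; higher means more yeast growth rescued from 5-FOA killing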; settings: S. cerevisiae cbk1-as DSE1-URA3 strain, 5-FOA growth OD615, 2 d; at 50 µM; stronger effect = higher value

Row | Structure (SMILES) | growth inhibition [1] [%] | growth inhibition [2] [%] | viability increase [3] [%] | viability [4] | inhibition [5] [%] | RAM network inhibition [6] [%]
1 | COc1cc2[nH]c(=O)n(CCCC(=O)N3CC=C(c4ccccc4)CC3)c(=O)c2cc1OC | -11.3 | -6.67 | -4.59 | 80.5% | 0.355 | 1.8
2 | Cc1oc(-c2cccc(Cl)c2)nc1CN1CCC(C(=O)N2CCN(c3ccccn3)CC2)CC1 | -5.81 | -1.31 | -7.36 | 27% (active) | 0.99 | 4.79
3 | CSc1nnc2c(n1)OC(c1cn(C)c3ccccc13)N(C(C)=O)c1ccccc1-2 (centres undefined) | -8.46 | -4.85 | -2.79 | 98.9% | 1.54 | 3.59
4 | CC1(C)CC(=O)C(C=NC2CC(C)(C)NC(C)(C)C2)=C(O)C1 | -1.6 | -7.89 | 0.22 | 95.5% | 1.82 | 4.6
5 | CCS(=O)(=O)C(=C(Nc1ccc(OC)cc1)Nc1ccc(OC)cc1)S(=O)(=O)CC | -3.28 | 4.84 | -0.19 | 95.3% | 0.04 | 7.21
6 | NC(=O)CNC1CC(=O)N(CCc2ccccc2)C1=O (centres undefined) | 2.06 | 4.79 | -2.49 | 98.5% | 0.77 | 1.69
7 | Cc1onc(-c2ccccc2Cl)c1C(=O)N1CCN(c2cccc(Cl)c2)CC1 | -18.9 | -13.7 | -6.53 | 22% (active) | 2.73 | 10.4
8 | COc1ccc(S(=O)(=O)N2CCCCC2C(=O)O)cc1OC (centres undefined) | -7 | -10.8 | -0.69 | 101% | 2.17 | 5.22
9 | C(=C\CSc1nnnn1-c1ccccc1)/CSc1nnnn1-c1ccccc1 | -9.57 | -3.65 | -1.58 | 87.6% | 3.83 | 10
10 | O=S(=O)(Cc1ccccc1)N1CCc2ccccc2C1 | 2.65 | -4.61 | -0.66 | 95.8% | 3.92 | 6.16
11 | CC(NC(=O)c1ccccc1O)c1ccccc1 (centres undefined) | 0.015 | -2.42 | 0.41 | 94.1% | 0.1 | 0
12 | COc1ccc(S(=O)(=O)C(C#N)c2nc3ccccc3nc2N2CCC(C)CC2)cc1 (centres undefined) | -12.1 | -14.1 | -4.72 | 87.9% | 3.85 | 8.8
13 | CC(=O)NCCOC(=O)Nc1ccncc1 | 4.58 | -5.27 | -0.91 | 99.1% | 1.32 | 3.18
14 | COc1ccc(C2CC(=O)C(C=NCCO)=C(O)C2)cc1OC (centres undefined) | -5.79 | 4.22 | 1.21 | 105% | -0.07 | -0.41
15 | COc1ccc(OC)c(NC(=O)C(CC(C)C)NC(=O)C2CCCCC2)c1 (centres undefined) | -5.08 | 11.6 | -5.29 | 86% | 1.02 | 3.18
16 | CCN1C(=S)SC(=O)C1=C1C=C(C)N(CCO)C(C)=C1 | 1.7 | 23.4 | -2.35 | 95.3% | 1.45 | 0.11
17 | COc1ccc(Oc2coc3c(CN(C)C)c(O)ccc3c2=O)cc1 | -5.32 | -12.9 | -7.46 | 95.3% | 0.075 | -0.21
18 | COc1cccc(OCCOc2cccc(/C=N/n3cnnc3)c2)c1 | 6.03 | 21.9 | -2.71 | 95.8% | 1.62 | 0.36
19 | COCCNS(=O)(=O)c1ccc2c(c1)C(=O)c1cc(S(=O)(=O)NCCOC)ccc1-2 | -1.33 | 0.015 | -0.81 | 96.4% | 2.15 | 3.45
